Data: ChEMBL document CHEMBL4196202, “Discovery and Structure-Based Optimization of Benzimidazole-Derived Activators of SOS1-Mediated Nucleotide Exchange on RAS” (J Med Chem, 2018)

Assays:
[1] = target: T1, Son of sevenless homolog 1 (Homo sapiens) (UniProt Q07889); assay: Activation of human recombinant N-terminal His6-tagged SOS1 (564 to 1049 residues) expressed in BL21-RIL Escherichia coli assessed as SOS1-RAS complex formation by measuring exchange of GTP to BODIPY-GDP measured every 3 secs for 30 mins by nucleotide exchange assay relative to control; parameters: concentration or dose not given beside the values
T1 sequence (whole entry): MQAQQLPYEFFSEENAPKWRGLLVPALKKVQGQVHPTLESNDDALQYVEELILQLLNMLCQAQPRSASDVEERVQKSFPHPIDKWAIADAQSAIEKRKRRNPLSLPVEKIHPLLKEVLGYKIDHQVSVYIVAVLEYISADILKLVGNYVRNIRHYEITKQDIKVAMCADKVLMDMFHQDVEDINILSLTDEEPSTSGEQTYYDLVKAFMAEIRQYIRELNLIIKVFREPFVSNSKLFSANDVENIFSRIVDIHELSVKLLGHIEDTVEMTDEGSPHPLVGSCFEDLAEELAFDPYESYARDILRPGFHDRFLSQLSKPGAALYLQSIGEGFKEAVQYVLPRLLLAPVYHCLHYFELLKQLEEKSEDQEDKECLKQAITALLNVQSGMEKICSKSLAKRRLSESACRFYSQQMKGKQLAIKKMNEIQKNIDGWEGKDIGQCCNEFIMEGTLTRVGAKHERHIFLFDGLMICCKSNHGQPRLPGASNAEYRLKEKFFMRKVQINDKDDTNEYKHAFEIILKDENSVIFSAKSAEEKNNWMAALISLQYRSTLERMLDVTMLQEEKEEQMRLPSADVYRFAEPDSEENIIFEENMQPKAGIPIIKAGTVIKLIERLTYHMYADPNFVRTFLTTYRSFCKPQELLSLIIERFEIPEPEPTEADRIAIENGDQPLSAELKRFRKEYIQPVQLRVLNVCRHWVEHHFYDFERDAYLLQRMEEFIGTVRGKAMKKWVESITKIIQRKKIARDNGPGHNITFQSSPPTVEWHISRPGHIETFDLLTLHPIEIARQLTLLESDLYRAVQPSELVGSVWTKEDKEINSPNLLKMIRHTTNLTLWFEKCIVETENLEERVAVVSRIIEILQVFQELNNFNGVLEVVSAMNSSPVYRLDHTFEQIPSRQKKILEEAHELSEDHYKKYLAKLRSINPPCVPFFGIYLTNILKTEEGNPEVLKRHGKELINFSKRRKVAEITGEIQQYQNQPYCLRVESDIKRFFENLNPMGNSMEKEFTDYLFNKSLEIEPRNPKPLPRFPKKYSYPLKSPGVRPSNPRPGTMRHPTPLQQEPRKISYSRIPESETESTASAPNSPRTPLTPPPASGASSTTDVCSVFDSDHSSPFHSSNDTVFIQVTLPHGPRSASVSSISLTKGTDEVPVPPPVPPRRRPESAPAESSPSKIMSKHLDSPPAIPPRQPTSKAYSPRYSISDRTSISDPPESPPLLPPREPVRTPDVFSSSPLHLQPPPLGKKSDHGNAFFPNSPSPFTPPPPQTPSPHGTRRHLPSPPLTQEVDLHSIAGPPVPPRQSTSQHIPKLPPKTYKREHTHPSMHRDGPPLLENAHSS

[2] = target: T2, Son of sevenless homolog 1 (Homo sapiens, UniProt Q07889); assay: Activation of human recombinant N-terminal His6-tagged SOS1 (564 to 1049 residues) expressed in BL21-RIL Escherichia coli assessed as SOS1-RAS complex formation by measuring exchange of GTP to BODIPY-GDP measured every 3 secs for 30 mins by nucleotide exchange assay
T2 sequence (Q07889 whole entry): T1 sequence (whole entry)

[3] = target: T2, Son of sevenless homolog 1; assay: Binding affinity to human recombinant N-terminal His6-tagged SOS1 (564 to 1049 residues) expressed in BL21-RIL Escherichia coli by fluorescent probe S1 based fluorescence polarization anisotrophy saturation binding assay
In short: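 SOS1cat (aa 564–1049) was titrated in a 12-point, 2-fold series from 10 μM top against 50 nM fluorescein-labeled probe. Buffer was 20 mM Tris-HCl pH 7.5, 50 mM NaCl, 1 mM magnesium chloride, with 20 min at room temperature in the dark. Anisotropy was read and Kd reported as mean ± SD of at least three independent experiments.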

[4] = target: T2, Son of sevenless homolog 1; assay: Binding affinity to human recombinant N-terminal His6-tagged SOS1 (564 to 1049 residues) expressed in BL21-RIL Escherichia coli by fluorescent probe S2 based fluorescence polarization anisotrophy saturation binding assay

| Compound | Activity [1] [%] | EC50 [2] [µM] | Kd [3] [µM] | Kd [4] [µM] |
| --- | --- | --- | --- | --- |
| Cc1ccc2nc(N3CCNCC3)n(Cc3ccc(F)c(Cl)c3)c2c1 | 106 | 2.4 | – | – |
| Fc1ccc(Cn2c(N3CCNCC3)nc3ccc(Br)cc32)cc1Cl | 115 | 1.3 | – | – |
| CCc1ccccc1-c1cc(Cl)cc2c1nc(N1CCNCC1)n2Cc1cc(C)c(F)c(C)c1 | – | – | 0.21 | – |
| Cc1cc(Cn2c(N3CCNCC3)nc3c(-c4cccnc4)cc(Cl)cc32)cc(C)c1F | – | – | 0.33 | – |
| Cc1cc2nc(N3CCNCC3)n(Cc3ccc(F)c(C(F)(F)F)c3)c2cc1C | 263 | 8.1 | – | – |
| Cc1cc(Cn2c(N3CCNCC3)nc3c(-c4cccnn4)cc(Cl)cc32)cc(C)c1F | – | – | – | 0.45 |
| Cc1cc(Cn2c(N3CCNCC3)nc3c(-c4c(C)cccc4C)cc(Cl)cc32)cc(C)c1F | – | – | – | 0.3 |
| Cc1ccccc1-c1cc(Cl)cc2c1nc(N1CCNCC1)n2Cc1cc(C)c(F)c(C)c1 | – | – | – | 0.21 |
| Cc1cc2nc(N3CCNCC3)n(Cc3ccc(F)c(C4CC4)c3)c2cc1C | 151 | 11.7 | – | – |
| Cc1cc2nc(NCCN)n(Cc3ccc(F)c(Cl)c3)c2cc1C | 114 | 1.9 | – | – |
| Cc1cc2nc(N3CCCNCC3)n(Cc3ccc(F)c(Cl)c3)c2cc1C | 176 | 8.5 | – | – |
| Cc1cc(Cn2c(N3CCNCC3)nc3c(-c4cn[nH]c4)cc(Cl)cc32)cc(C)c1F | – | – | – | 0.18 |
| Cc1cc2nc(N3CCC(N)CC3)n(Cc3ccc(F)c(Cl)c3)c2cc1C | 114 | 6.6 | – | – |
| Cc1cc2nc(N3CCNCC3)n(Cc3ccc(F)c(C)c3)c2cc1C | 190 | 4.1 | – | – |
| Cc1cc2nc(N3CCNCC3)n(Cc3ccc(F)c(Cl)c3)c2cc1Cl | 200 | 3 | – | – |
| Fc1ccc(Cn2c(N3CCNCC3)nc3ccc(C(F)(F)F)cc32)cc1Cl | 78 | 4.4 | – | – |
| Cc1cc(Cn2c(N3CCNCC3)nc3c(N4CCC(N)CC4)cc(Cl)cc32)cc(C)c1F | – | – | 0.24 | – |
| Cc1cc(Cn2c(N3CCNCC3)nc3c(N4CCC[C@H]4CO)cc(Cl)cc32)cc(C)c1F | – | – | – | 0.31 |
| Cc1cc(Cn2c(N3CCNCC3)nc3c(-c4ccc(C(F)(F)F)cc4)cc(Cl)cc32)cc(C)c1F | – | – | 1.05 | – |
| Cc1cc2ncn(Cc3ccc(F)c(Cl)c3)c2cc1C | – | > 100 | – | – |
| Fc1ccc(Cn2c(N3CCNCC3)nc3ccc(Cl)cc32)cc1Cl | 109 | 1 | – | – |
| Cc1cc2nc(N3CCNCC3)n(Cc3ccc(F)cc3)c2cc1C | 130 | 5.9 | – | – |
| Cc1cc2nc(C3CCNCC3)n(Cc3ccc(F)c(Cl)c3)c2cc1C | 128 | 5.6 | – | – |
| Cc1cc(Cn2c(N3CCNCC3)nc3c(-c4cnccn4)cc(Cl)cc32)cc(C)c1F | – | – | – | 0.39 |
| Cc1cc(Cn2c(N3CCNCC3)nc3c(-c4ccccc4CO)cc(Cl)cc32)cc(C)c1F | – | – | – | 0.14 |
